Data published in ChEMBL document CHEMBL1138751, “Dipeptidomimetic ketomethylene isosteres as pro-moieties for drug transport via the human intestinal di-/tripeptide transporter hPEPT1: design, synthesis, stability, and biological investigations” (J Med Chem, 2004).

Experiments:
[1] = biological target: T1, Solute carrier family 15 member 1 (Homo sapiens, UniProt P46059); assay: Affinity for hPEPT1 in mature Caco-2 cell monolayers using [14C]-Gly-Sar
T1 sequence (P46059 whole entry): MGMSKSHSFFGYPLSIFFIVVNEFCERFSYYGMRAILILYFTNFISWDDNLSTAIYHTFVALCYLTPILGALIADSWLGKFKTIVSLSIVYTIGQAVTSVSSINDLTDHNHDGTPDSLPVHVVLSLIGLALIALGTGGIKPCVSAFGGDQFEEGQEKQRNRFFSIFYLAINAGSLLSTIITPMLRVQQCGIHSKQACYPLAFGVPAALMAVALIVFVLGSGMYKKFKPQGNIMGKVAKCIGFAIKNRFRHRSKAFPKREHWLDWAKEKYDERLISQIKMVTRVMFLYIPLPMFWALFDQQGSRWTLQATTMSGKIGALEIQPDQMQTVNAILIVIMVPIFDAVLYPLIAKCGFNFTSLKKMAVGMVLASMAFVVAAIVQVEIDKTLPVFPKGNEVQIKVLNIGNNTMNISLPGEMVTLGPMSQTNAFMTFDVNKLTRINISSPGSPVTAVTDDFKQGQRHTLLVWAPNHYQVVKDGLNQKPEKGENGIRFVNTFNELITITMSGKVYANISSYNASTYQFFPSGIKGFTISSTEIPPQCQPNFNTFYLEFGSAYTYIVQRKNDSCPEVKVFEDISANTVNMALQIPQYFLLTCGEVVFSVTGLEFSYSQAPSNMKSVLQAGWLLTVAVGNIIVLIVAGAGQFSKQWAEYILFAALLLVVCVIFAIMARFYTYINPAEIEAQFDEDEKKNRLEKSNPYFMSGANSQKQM
In short: (§1)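 Caco-2 monolayers on Transwell filters, used 25–27 days after seeding (TEER 354 ± 41 […]). Compound at varying concentrations plus 0.5 μCi [14C]-Gly-Sar in apical MES-buffered HBSS (pH 6.0, 0.05% BSA); HEPES buffer (pH 7.4) basolateral. Incubated 5 min at 37 °C with shaking, washed with ice-cold HBSS, and cell-associated radioactivity counted. Inhibition fitted to a Hill-type equation for IC50; Ki derived by Cheng–Prusoff using Gly-Sar Km 1.1 mM. Duplicates in three passages.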

[2] = biological target: T1, Solute carrier family 15 member 1; assay: Inhibition of [14C]Gly-Sar transport by hPEPT1 in Caco-2 cell monolayers; assay type: cell-based; in short: as §1

Row | Structure (SMILES) | Ki [1] | IC50 [2]
1 | N[C@@H](Cc1ccccc1)C(=O)CCC(=O)OCc1ccccc1 | 905 µM | 915 µM
2 | CC(C)[C@H](N)C(=O)C[C@@H](CC(=O)OCc1ccccc1)C(=O)O | 19 µM | 19 µM
3 | CC(C)[C@H](N)C(=O)CCC(=O)OCc1ccccc1 | 133 µM | 134 µM
4 | N[C@@H](Cc1ccccc1)C(=O)C[C@@H](CC(=O)OCc1ccccc1)C(=O)O | 68 µM | 69 µM
5 | NC(CC(=O)OCc1ccccc1)C(=O)CCC(=O)O (stereo not given) | 417 µM | 422 µM
